According to ChEMBL document CHEMBL1138520, “Molecular and conformational determinants of pituitary adenylate cyclase-activating polypeptide (PACAP) for activation of the PAC1 receptor” (J Med Chem, 2009):
Where a SMILES comes first, the peptide text is derived from it.

How the values were obtained:
[1] = target: T1, Pituitary adenylate cyclase-activating polypeptide type I receptor (Homo sapiens, UniProt P41586); experiment: Displacement of [125I]Ac-PACAP27 from human recombinant PAC1 receptor expressed in CHO cells by gamma- counter; format: cell-based
Target sequence in this assay (P41586 whole entry): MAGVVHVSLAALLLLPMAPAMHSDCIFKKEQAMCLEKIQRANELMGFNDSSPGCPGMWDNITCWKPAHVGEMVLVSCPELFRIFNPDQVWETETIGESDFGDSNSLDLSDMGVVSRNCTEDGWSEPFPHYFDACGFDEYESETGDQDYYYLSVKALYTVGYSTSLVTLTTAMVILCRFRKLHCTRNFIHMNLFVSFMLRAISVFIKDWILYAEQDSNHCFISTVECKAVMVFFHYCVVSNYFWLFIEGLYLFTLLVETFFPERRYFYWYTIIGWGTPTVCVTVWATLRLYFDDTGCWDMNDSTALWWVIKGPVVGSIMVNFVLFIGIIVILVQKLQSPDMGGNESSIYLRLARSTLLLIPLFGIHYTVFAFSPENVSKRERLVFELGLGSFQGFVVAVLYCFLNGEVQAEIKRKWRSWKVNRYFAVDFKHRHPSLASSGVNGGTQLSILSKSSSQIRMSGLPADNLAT

[2] = target: T1, Pituitary adenylate cyclase-activating polypeptide type I receptor; experiment: Agonist activity at human recombinant PAC1 receptor expressed in CHO cells assessed as PACAP38-induced calcium mobilization by FLIPR assay; format: functional, cell-based
Method in brief: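 CHO cells stably expressing recombinant human PAC1, plated 24 h before assay, loaded with fluo-4 AM for 60 min at 37 °C in the dark, then rinsed into HBSS for 15 min at 37 °C. EC50 and efficacy came from nonlinear regression; 4-10 independent assays in duplicate.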
Target sequence in this assay (P41586 whole entry): as above

[3] = target: T1, Pituitary adenylate cyclase-activating polypeptide type I receptor; experiment: Agonist activity at human recombinant PAC1 receptor expressed in CHO cells assessed as PACAP38-induced calcium mobilization by FLIPR assay relative to PACAP38; format: functional, cell-based
Method in brief: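 CHO cells stably expressing recombinant human PAC1, plated 24 h before assay, loaded with fluo-4 AM for 60 min at 37 °C in the dark, then rinsed into HBSS for 15 min at 37 °C. Peptide was added 18 s into a 150 s read (ex 480/em 525 nm), at final concentrations of 1 × 10-12 to 1 × 10^-5 M. Response was normalised to 1 × 10^-5 M PACAP38 on each plate. EC50 and efficacy came from nonlinear regression; 4-10 independent assays in duplicate.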
Target sequence in this assay (P41586 21-468 limits assumed): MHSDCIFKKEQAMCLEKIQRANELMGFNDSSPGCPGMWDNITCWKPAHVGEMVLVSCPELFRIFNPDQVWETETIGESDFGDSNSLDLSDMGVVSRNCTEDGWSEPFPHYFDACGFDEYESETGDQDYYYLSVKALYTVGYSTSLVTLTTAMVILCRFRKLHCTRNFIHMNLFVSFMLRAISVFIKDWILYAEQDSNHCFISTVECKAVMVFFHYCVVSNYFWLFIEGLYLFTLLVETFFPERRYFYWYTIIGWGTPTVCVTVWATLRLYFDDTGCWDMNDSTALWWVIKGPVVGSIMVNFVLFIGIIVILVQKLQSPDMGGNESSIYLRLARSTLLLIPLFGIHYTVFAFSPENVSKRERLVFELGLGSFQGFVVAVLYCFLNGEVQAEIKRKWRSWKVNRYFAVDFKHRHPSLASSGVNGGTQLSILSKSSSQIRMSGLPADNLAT

IC50 [1]	EC50 [2]	Emax [3]	SMILES
8.2 nM	9.7 nM	96.3%	CC[C@H](C)[C@H](NC(=O)CNC(=O)[C@H](CC(=O)O)NC(=O)[C@H](CO)NC(=O)[C@H](Cc1cnc[nH]1)NC(C)=O)C(=O)N[C@@H](Cc1ccccc1)C(=O)N[C@H](C(=O)N[C@@H](CC(=O)O)C(=O)N[C@@H](CO)C(=O)N[C@@H](Cc1ccc(O)cc1)C(=O)N[C@@H](CO)C(=O)N[C@@H](CCCNC(=N)N)C(=O)N[C@@H](Cc1ccc(O)cc1)C(=O)N[C@@H](CCCNC(=N)N)C(=O)N[C@@H](CCCCN)C(=O)N[C@@H](CCC(N)=O)C(=O)N[C@@H](CCSC)C(=O)N[C@@H](C)C(=O)N[C@H](C(=O)N[C@@H](CCCCN)C(=O)N[C@@H](CCCCN)C(=O)N[C@@H](Cc1ccc(O)cc1)C(=O)N[C@@H](CC(C)C)C(=O)N[C@@H](C)C(=O)N[C@@H](C)C(=O)N[C@H](C(=O)N[C@@H](CC(C)C)C(N)=O)C(C)C)C(C)C)[C@@H](C)O
51.4 nM	49.4 nM	90.2%	CC[C@H](C)[C@H](NC(=O)C(C)(C)NC(=O)[C@H](CC(=O)O)NC(=O)[C@H](CO)NC(=O)[C@@H](N)Cc1cnc[nH]1)C(=O)N[C@@H](Cc1ccccc1)C(=O)N[C@H](C(=O)N[C@@H](CC(=O)O)C(=O)N[C@@H](CO)C(=O)N[C@@H](Cc1ccc(O)cc1)C(=O)N[C@@H](CO)C(=O)N[C@@H](CCCNC(=N)N)C(=O)N[C@@H](Cc1ccc(O)cc1)C(=O)N[C@@H](CCCNC(=N)N)C(=O)N[C@@H](CCCCN)C(=O)N[C@@H](CCC(N)=O)C(=O)N[C@@H](CCSC)C(=O)N[C@@H](C)C(=O)N[C@H](C(=O)N[C@@H](CCCCN)C(=O)N[C@@H](CCCCN)C(=O)N[C@@H](Cc1ccc(O)cc1)C(=O)N[C@@H](CC(C)C)C(=O)N[C@@H](C)C(=O)N[C@@H](C)C(=O)N[C@H](C(=O)N[C@@H](CC(C)C)C(N)=O)C(C)C)C(C)C)[C@@H](C)O
6.7 nM	2.7 nM	99.4%	CC[C@H](C)[C@H](NC(=O)CNC(=O)[C@H](CC(=O)O)NC(=O)[C@H](CO)NC(=O)[C@@H](N)Cc1cnc[nH]1)C(=O)N[C@@H](Cc1ccc(O)cc1)C(=O)N[C@H](C(=O)N[C@@H](CC(=O)O)C(=O)N[C@@H](CO)C(=O)N[C@@H](Cc1ccc(O)cc1)C(=O)N[C@@H](CO)C(=O)N[C@@H](CCCNC(=N)N)C(=O)N[C@@H](Cc1ccc(O)cc1)C(=O)N[C@@H](CCCNC(=N)N)C(=O)N[C@@H](CCCCN)C(=O)N[C@@H](CCC(N)=O)C(=O)N[C@@H](CCSC)C(=O)N[C@@H](C)C(=O)N[C@H](C(=O)N[C@@H](CCCCN)C(=O)N[C@@H](CCCCN)C(=O)N[C@@H](Cc1ccc(O)cc1)C(=O)N[C@@H](CC(C)C)C(=O)N[C@@H](C)C(=O)N[C@@H](C)C(=O)N[C@H](C(=O)N[C@@H](CC(C)C)C(=O)NCC(=O)N[C@@H](CCCCN)C(=O)N[C@@H](CCCNC(=N)N)C(=O)N[C@@H](Cc1ccc(O)cc1)C(=O)N[C@@H](CCCCN)C(=O)N[C@@H](CCC(N)=O)C(=O)N[C@@H](CCCNC(=N)N)C(=O)N[C@H](C(=O)N[C@@H](CCCCN)C(=O)N[C@@H](CC(N)=O)C(=O)N[C@@H](CCCCN)C(N)=O)C(C)C)C(C)C)C(C)C)[C@@H](C)O (H-HSDGIYTDSYSRYRKQMAVKKYLAAVLGKRYKQRVKNK-NH2)
9.5 nM	10.1 nM	104%	CC[C@H](C)[C@H](NC(=O)CNC(=O)[C@H](CC(=O)O)NC(=O)C(C)(C)NC(=O)[C@@H](N)Cc1cnc[nH]1)C(=O)N[C@@H](Cc1ccccc1)C(=O)N[C@H](C(=O)N[C@@H](CC(=O)O)C(=O)N[C@@H](CO)C(=O)N[C@@H](Cc1ccc(O)cc1)C(=O)N[C@@H](CO)C(=O)N[C@@H](CCCNC(=N)N)C(=O)N[C@@H](Cc1ccc(O)cc1)C(=O)N[C@@H](CCCNC(=N)N)C(=O)N[C@@H](CCCCN)C(=O)N[C@@H](CCC(N)=O)C(=O)N[C@@H](CCSC)C(=O)N[C@@H](C)C(=O)N[C@H](C(=O)N[C@@H](CCCCN)C(=O)N[C@@H](CCCCN)C(=O)N[C@@H](Cc1ccc(O)cc1)C(=O)N[C@@H](CC(C)C)C(=O)N[C@@H](C)C(=O)N[C@@H](C)C(=O)N[C@H](C(=O)N[C@@H](CC(C)C)C(N)=O)C(C)C)C(C)C)[C@@H](C)O
7.8 nM	7.4 nM	94.2%	CC[C@H](C)[C@H](NC(=O)CNC(=O)[C@H](CC(=O)O)NC(=O)[C@@H]1CCCN1C(=O)[C@@H](N)Cc1cnc[nH]1)C(=O)N[C@@H](Cc1ccccc1)C(=O)N[C@H](C(=O)N[C@@H](CC(=O)O)C(=O)N[C@@H](CO)C(=O)N[C@@H](Cc1ccc(O)cc1)C(=O)N[C@@H](CO)C(=O)N[C@@H](CCCNC(=N)N)C(=O)N[C@@H](Cc1ccc(O)cc1)C(=O)N[C@@H](CCCNC(=N)N)C(=O)N[C@@H](CCCCN)C(=O)N[C@@H](CCC(N)=O)C(=O)N[C@@H](CCSC)C(=O)N[C@@H](C)C(=O)N[C@H](C(=O)N[C@@H](CCCCN)C(=O)N[C@@H](CCCCN)C(=O)N[C@@H](Cc1ccc(O)cc1)C(=O)N[C@@H](CC(C)C)C(=O)N[C@@H](C)C(=O)N[C@@H](C)C(=O)N[C@H](C(=O)N[C@@H](CC(C)C)C(N)=O)C(C)C)C(C)C)[C@@H](C)O
284 nM	140 nM	91.2%	CC[C@H](C)[C@H](NC(=O)CNC(=O)[C@H](CC(N)=O)NC(=O)[C@H](CO)NC(=O)[C@@H](N)Cc1cnc[nH]1)C(=O)N[C@@H](Cc1ccccc1)C(=O)N[C@H](C(=O)N[C@@H](CC(=O)O)C(=O)N[C@@H](CO)C(=O)N[C@@H](Cc1ccc(O)cc1)C(=O)N[C@@H](CO)C(=O)N[C@@H](CCCNC(=N)N)C(=O)N[C@@H](Cc1ccc(O)cc1)C(=O)N[C@@H](CCCNC(=N)N)C(=O)N[C@@H](CCCCN)C(=O)N[C@@H](CCC(N)=O)C(=O)N[C@@H](CCSC)C(=O)N[C@@H](C)C(=O)N[C@H](C(=O)N[C@@H](CCCCN)C(=O)N[C@@H](CCCCN)C(=O)N[C@@H](Cc1ccc(O)cc1)C(=O)N[C@@H](CC(C)C)C(=O)N[C@@H](C)C(=O)N[C@@H](C)C(=O)N[C@H](C(=O)N[C@@H](CC(C)C)C(N)=O)C(C)C)C(C)C)[C@@H](C)O
60.7 nM	39.8 nM	99.2%	CSCC[C@H](NC(=O)[C@H](CCC(N)=O)NC(=O)[C@H](CCCCN)NC(=O)[C@H](CCCNC(=N)N)NC(=O)[C@H](Cc1ccc(O)cc1)NC(=O)[C@H](CCCNC(=N)N)NC(=O)[C@H](CO)NC(=O)[C@H](Cc1ccc(O)cc1)NC(=O)[C@H](CO)NC(=O)[C@H](CC(=O)O)NC(=O)[C@@H](NC(=O)[C@H](Cc1ccccc1)NC(=O)[C@H](C)NC(=O)CNC(=O)[C@H](CC(=O)O)NC(=O)[C@H](CO)NC(=O)[C@@H](N)Cc1cnc[nH]1)[C@@H](C)O)C(=O)N[C@@H](C)C(=O)N[C@H](C(=O)N[C@@H](CCCCN)C(=O)N[C@@H](CCCCN)C(=O)N[C@@H](Cc1ccc(O)cc1)C(=O)N[C@@H](CC(C)C)C(=O)N[C@@H](C)C(=O)N[C@@H](C)C(=O)N[C@H](C(=O)N[C@@H](CC(C)C)C(N)=O)C(C)C)C(C)C
5.1 nM	6.8 nM	98.1%	CC[C@H](C)[C@H](NC(=O)CNC(=O)[C@H](CC(=O)O)NC(=O)[C@H](C)NC(=O)[C@@H](N)Cc1cnc[nH]1)C(=O)N[C@@H](Cc1ccccc1)C(=O)N[C@H](C(=O)N[C@@H](CC(=O)O)C(=O)N[C@@H](CO)C(=O)N[C@@H](Cc1ccc(O)cc1)C(=O)N[C@@H](CO)C(=O)N[C@@H](CCCNC(=N)N)C(=O)N[C@@H](Cc1ccc(O)cc1)C(=O)N[C@@H](CCCNC(=N)N)C(=O)N[C@@H](CCCCN)C(=O)N[C@@H](CCC(N)=O)C(=O)N[C@@H](CCSC)C(=O)N[C@@H](C)C(=O)N[C@H](C(=O)N[C@@H](CCCCN)C(=O)N[C@@H](CCCCN)C(=O)N[C@@H](Cc1ccc(O)cc1)C(=O)N[C@@H](CC(C)C)C(=O)N[C@@H](C)C(=O)N[C@@H](C)C(=O)N[C@H](C(=O)N[C@@H](CC(C)C)C(N)=O)C(C)C)C(C)C)[C@@H](C)O
4 nM	0.8 nM	101%	CC[C@H](C)[C@H](NC(=O)CNC(=O)[C@H](CC(=O)O)NC(=O)[C@H](CO)NC(=O)[C@@H](N)Cc1cnc[nH]1)C(=O)N[C@@H](Cc1ccccc1)C(=O)N[C@@H](C)C(=O)N[C@@H](CC(=O)O)C(=O)N[C@@H](CO)C(=O)N[C@@H](Cc1ccc(O)cc1)C(=O)N[C@@H](CO)C(=O)N[C@@H](CCCNC(=N)N)C(=O)N[C@@H](Cc1ccc(O)cc1)C(=O)N[C@@H](CCCNC(=N)N)C(=O)N[C@@H](CCCCN)C(=O)N[C@@H](CCC(N)=O)C(=O)N[C@@H](CCSC)C(=O)N[C@@H](C)C(=O)N[C@H](C(=O)N[C@@H](CCCCN)C(=O)N[C@@H](CCCCN)C(=O)N[C@@H](Cc1ccc(O)cc1)C(=O)N[C@@H](CC(C)C)C(=O)N[C@@H](C)C(=O)N[C@@H](C)C(=O)N[C@H](C(=O)N[C@@H](CC(C)C)C(=O)NCC(=O)N[C@@H](CCCCN)C(=O)N[C@@H](CCCNC(=N)N)C(=O)N[C@@H](Cc1ccc(O)cc1)C(=O)N[C@@H](CCCCN)C(=O)N[C@@H](CCC(N)=O)C(=O)N[C@@H](CCCNC(=N)N)C(=O)N[C@H](C(=O)N[C@@H](CCCCN)C(=O)N[C@@H](CC(N)=O)C(=O)N[C@@H](CCCCN)C(N)=O)C(C)C)C(C)C)C(C)C (H-HSDGIFADSYSRYRKQMAVKKYLAAVLGKRYKQRVKNK-NH2)
